From ChEMBL document CHEMBL5678806, “NMS-P937, an orally available, specific small-molecule polo-like kinase 1 inhibitor with antitumor activity in solid and hematologic malignancies” (Mol Cancer Ther, 2012)
Activity calls are given as the source filed them. No cut-off for these calls is given here.

Experiments:
[1] = Inhibition of CDK2/CycA (unknown origin) in presence of [gamma-33P]ATP; design: species or system Homo sapiens
[2] = molecular target: Mitogen-activated protein kinase 1 (Homo sapiens, UniProt P28482); assay: Inhibition of ERK2 (unknown origin) in presence of [gamma-33P]ATP
[3] = molecular target: MAP kinase-interacting serine/threonine-protein kinase 2 (Homo sapiens, UniProt Q9HBH9); assay: Inhibition of MNK2 (unknown origin) in presence of [gamma-33P]ATP
[4] = molecular target: Fibroblast growth factor receptor 4 (Homo sapiens) (UniProt P22455); assay: Inhibition of N-terminal His6-tagged recombinant human FGFR4 (442 to 755 residues) expressed in baculovirus infected Sf21 cells assessed as residual activity at 0.1 uM relative to control
[5] = molecular target: Serine/threonine-protein kinase STK11 (Homo sapiens) (UniProt Q15831); assay: Inhibition of N-terminal 6His-tagged recombinant full-length human LKB1 expressed in Sf21 cells assessed as residual activity at 0.1 uM relative to control
[6] = molecular target: Serine/threonine-protein kinase Nek7 (Homo sapiens) (UniProt Q8TDX7); assay: Inhibition of N-terminal His6-tagged recombinant human NEK7 (2 to end residues) expressed in baculovirus infected Sf21 cells assessed as residual activity at 0.1 uM relative to control
[7] = molecular target: Mitogen-activated protein kinase 11 (Homo sapiens) (UniProt Q15759); assay: Inhibition of N-terminal GST fusion protein corresponding to full-length human SAPK2b expressed in E. coli assessed as residual activity at 0.1 uM relative to control
[8] = molecular target: Tyrosine-protein kinase BTK (Homo sapiens) (UniProt Q06187); assay: Inhibition of N-terminal His6-tagged recombinant full-length human BTK expressed in baculovirus infected Sf21 cells assessed as residual activity at 1 uM relative to control
[9] = molecular target: Casein kinase I isoform gamma-3 (Homo sapiens) (UniProt Q9Y6M4); assay: Inhibition of N-terminal 6His-tagged recombinant human CK1gamma3 (1 to 330 residues) expressed in baculovirus infected Sf21 cells assessed as residual activity at 1 uM relative to control
[10] = molecular target: Macrophage colony-stimulating factor 1 receptor (Homo sapiens) (UniProt P07333); assay: Inhibition of N-terminal His6-tagged recombinant human Fms (538 to end residues) expressed in baculovirus infected Sf21 cells assessed as residual activity at 1 uM relative to control
[11] = molecular target: Homeodomain-interacting protein kinase 1 (Homo sapiens) (UniProt Q86Z02); assay: Inhibition of N-terminal 6His-tagged recombinant human HIPK1 (158 to 555 residues) expressed in baculovirus infected Sf21 cells assessed as residual activity at 1 uM relative to control
[12] = molecular target: Serine/threonine-protein kinase MARK2 (Homo sapiens) (UniProt Q7KZI7); assay: Inhibition of N-terminal His6-tagged recombinant full-length human PAR-1Balpha expressed in baculovirus infected Sf21 cells assessed as residual activity at 1 uM relative to control
[13] = molecular target: Serine/threonine-protein kinase TBK1 (Homo sapiens) (UniProt Q9UHD2); assay: Inhibition of N-terminal His6-tagged recombinant full-length human TBK1 expressed in baculovirus infected Sf21 cells assessed as residual activity at 1 uM relative to control
[14] = test system: ACHN; assay: Antiproliferative activity against human ACHN cells assessed as inhibition of cell growth incubated for 72 hrs by cell-titer glo assay; format: functional, cell-based
In short: (§1)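 Cells seeded 10,000–30,000/cm² (adherent) or 100,000/mL (suspension) in medium with 10% fetal calf serum; after 24 h treated in duplicate with serial dilutions for 72 h. Viable cells read by CellTiter-Glo luminescence; IC50 from sigmoidal fit; at least two independent experiments.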

[15] = test system: NCI-H322M; assay: Antiproliferative activity against human NCI-H322M cells assessed as inhibition of cell growth incubated for 72 hrs by cell-titer glo assay; format: functional, cell-based
In short: (§2)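 Cells from ATCC or ECACC, kept in supplier-recommended medium with 1% penicillin-streptomycin at 37°C, 5% CO₂. Seeded at 10,000–30,000/cm² (adherent) or 100,000/mL (nonadherent) in medium with 10% fetal calf serum. Dosed after 24 h in duplicate with serial dilutions. Viable cells read by CellTiter-Glo 72 h later. IC50 from sigmoidal fit. At least two independent experiments.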

[16] = test system: SK-LU-1; assay: Antiproliferative activity against human SK-LU-1 cells assessed as inhibition of cell growth incubated for 72 hrs by cell-titer glo assay; format: functional, cell-based; conditions: SK-LU-1, 72 h
[17] = test system: NCI-H358; assay: Antiproliferative activity against human NCI-H358 cells assessed as inhibition of cell growth incubated for 72 hrs by cell-titer glo assay; format: functional, cell-based; conditions: NCI-H358, 72 h; in short: as §2
[18] = test system: NCI-H82; assay: Antiproliferative activity against human NCI-H82 cells assessed as inhibition of cell growth incubated for 72 hrs by cell-titer glo assay; format: functional, cell-based; conditions: NCI-H82, 72 h; in short: as §2
[19] = test system: MIA PaCa-2; assay: Antiproliferative activity against human MIA PaCa-2 cells assessed as inhibition of cell growth incubated for 72 hrs by cell-titer glo assay; format: functional, cell-based; conditions: MIA PaCa-2, 72 h; in short: as §2
[20] = test system: PC-3; assay: Antiproliferative activity against human PC-3 cells assessed as inhibition of cell growth incubated for 72 hrs by cell-titer glo assay; format: functional, cell-based; conditions: PC-3, 72 h; in short: as §2
[21] = test system: CCRF-CEM; assay: Antiproliferative activity against human CCRF-CEM cells assessed as inhibition of cell growth incubated for 72 hrs by cell-titer glo assay; format: functional, cell-based; in short: as §1
[22] = test system: RERF-LC-AI; assay: Antiproliferative activity against human RERF-LC-AI cells assessed as inhibition of cell growth incubated for 72 hrs by cell-titer glo assay; format: functional, cell-based; in short: as §2
[23] = test system: Granta-519; assay: Antiproliferative activity against human Granta-519 cells assessed as inhibition of cell growth incubated for 72 hrs by cell-titer glo assay; format: functional, cell-based; conditions: Granta-519, 72 h
In short: (§3)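 Cells seeded at 10,000–30,000/cm² (adherent) or 100,000/mL (nonadherent) in medium with 10% fetal calf serum; after 24 h, treated in duplicate with serial dilutions for 72 h. Viable cell number read by CellTiter-Glo luminescence; IC50 from sigmoidal fit; at least two independent experiments.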

[24] = test system: SU-DHL10; assay: Antiproliferative activity against human SU-DHL-10 cells assessed as inhibition of cell growth incubated for 72 hrs by cell-titer glo assay; format: functional, cell-based; conditions: SU-DHL10, 72 h
[25] = test system: KMS-11; assay: Antiproliferative activity against human KMS-11 cells assessed as inhibition of cell growth incubated for 72 hrs by cell-titer glo assay; format: functional, cell-based; conditions: KMS-11, 72 h; in short: as §3
[26] = test system: NHDF; assay: Induction of DNA damage in human NHDF cells assessed as H2AX phosphorylation at 0.5 to 1 uM incubated for 8 hrs by Western blotting analysis; format: toxicity, cell-based; conditions: dose 0.5-1 µM
[27] = AUC in Sprague-Dawley rat at 10 mg/kg, po by LC-MS analysis; format: ADME, organism-based; conditions: in vivo
[28] = Oral bioavailability in male cynomolgus monkey at 5 mg/kg by LC-MS analysis; format: ADME, organism-based, Macaca fascicularis; conditions: in vivo
[29] = test system: U2OS; assay: Effect on cell morphology in human U2OS cells expressing GFP/alpha-tubulin fusion protein assessed as misaligned chromosomes […] at 1 uM incubated for 24 hrs by laser scanning confocal microscopy analysis; format: functional, cell-based

Serine/threonine-protein kinase TBK1 (Homo sapiens), sequence (Q9UHD2 whole entry): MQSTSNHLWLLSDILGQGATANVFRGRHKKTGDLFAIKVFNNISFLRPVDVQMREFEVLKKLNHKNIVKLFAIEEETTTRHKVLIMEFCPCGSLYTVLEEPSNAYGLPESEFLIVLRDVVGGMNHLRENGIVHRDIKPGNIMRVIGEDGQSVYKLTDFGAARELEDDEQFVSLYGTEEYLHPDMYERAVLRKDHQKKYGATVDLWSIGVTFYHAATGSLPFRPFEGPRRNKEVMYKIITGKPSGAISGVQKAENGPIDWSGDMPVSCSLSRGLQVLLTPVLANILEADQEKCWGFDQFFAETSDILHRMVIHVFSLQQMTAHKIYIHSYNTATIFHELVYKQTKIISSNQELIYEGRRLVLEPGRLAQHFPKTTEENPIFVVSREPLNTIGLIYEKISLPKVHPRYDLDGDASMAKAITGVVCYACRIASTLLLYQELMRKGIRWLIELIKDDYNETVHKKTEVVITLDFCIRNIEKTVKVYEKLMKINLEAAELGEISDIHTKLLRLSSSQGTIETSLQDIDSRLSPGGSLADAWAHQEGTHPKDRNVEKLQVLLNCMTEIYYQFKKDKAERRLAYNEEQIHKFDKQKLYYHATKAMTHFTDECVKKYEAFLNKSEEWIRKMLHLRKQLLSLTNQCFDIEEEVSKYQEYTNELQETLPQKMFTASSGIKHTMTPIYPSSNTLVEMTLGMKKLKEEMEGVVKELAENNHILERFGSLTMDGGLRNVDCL
Macrophage colony-stimulating factor 1 receptor (Homo sapiens), sequence (P07333 whole entry, the tested form may be a part): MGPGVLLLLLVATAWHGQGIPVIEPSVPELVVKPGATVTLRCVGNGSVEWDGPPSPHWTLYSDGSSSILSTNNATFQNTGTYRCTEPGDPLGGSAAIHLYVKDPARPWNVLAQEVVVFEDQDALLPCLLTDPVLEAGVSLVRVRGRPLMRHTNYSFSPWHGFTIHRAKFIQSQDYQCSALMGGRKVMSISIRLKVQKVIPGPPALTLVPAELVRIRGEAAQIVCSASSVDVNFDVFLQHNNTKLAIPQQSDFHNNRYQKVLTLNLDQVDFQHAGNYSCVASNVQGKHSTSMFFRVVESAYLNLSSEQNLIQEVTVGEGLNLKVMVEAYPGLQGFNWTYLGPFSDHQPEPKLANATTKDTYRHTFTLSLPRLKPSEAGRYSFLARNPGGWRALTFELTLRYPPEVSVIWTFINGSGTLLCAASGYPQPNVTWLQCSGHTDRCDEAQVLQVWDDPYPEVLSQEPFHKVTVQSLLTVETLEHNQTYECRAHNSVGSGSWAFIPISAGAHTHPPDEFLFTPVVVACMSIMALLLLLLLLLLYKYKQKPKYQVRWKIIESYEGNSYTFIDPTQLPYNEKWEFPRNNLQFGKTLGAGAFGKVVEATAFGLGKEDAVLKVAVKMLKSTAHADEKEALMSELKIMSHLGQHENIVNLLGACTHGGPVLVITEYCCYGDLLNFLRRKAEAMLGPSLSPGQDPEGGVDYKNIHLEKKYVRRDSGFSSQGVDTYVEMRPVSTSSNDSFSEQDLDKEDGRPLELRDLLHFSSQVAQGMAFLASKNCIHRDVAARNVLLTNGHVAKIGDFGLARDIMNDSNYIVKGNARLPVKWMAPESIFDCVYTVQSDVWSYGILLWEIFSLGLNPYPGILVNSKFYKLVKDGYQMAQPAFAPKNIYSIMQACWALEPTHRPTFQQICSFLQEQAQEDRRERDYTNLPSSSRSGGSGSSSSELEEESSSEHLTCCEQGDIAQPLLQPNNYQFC
Serine/threonine-protein kinase STK11 (Homo sapiens), sequence (Q15831 whole entry): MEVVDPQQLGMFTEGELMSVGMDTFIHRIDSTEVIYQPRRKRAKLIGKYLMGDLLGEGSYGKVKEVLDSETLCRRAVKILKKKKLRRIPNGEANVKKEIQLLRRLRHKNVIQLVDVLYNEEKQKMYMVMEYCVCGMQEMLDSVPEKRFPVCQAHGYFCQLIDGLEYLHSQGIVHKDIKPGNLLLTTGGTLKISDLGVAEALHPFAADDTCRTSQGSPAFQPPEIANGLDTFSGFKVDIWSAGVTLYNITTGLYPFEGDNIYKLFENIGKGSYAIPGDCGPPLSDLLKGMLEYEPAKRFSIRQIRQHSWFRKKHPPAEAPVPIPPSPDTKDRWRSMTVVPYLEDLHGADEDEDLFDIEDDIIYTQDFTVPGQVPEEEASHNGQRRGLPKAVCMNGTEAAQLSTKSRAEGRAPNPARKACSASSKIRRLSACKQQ
Fibroblast growth factor receptor 4 (Homo sapiens), sequence (P22455 22-802 limits assumed): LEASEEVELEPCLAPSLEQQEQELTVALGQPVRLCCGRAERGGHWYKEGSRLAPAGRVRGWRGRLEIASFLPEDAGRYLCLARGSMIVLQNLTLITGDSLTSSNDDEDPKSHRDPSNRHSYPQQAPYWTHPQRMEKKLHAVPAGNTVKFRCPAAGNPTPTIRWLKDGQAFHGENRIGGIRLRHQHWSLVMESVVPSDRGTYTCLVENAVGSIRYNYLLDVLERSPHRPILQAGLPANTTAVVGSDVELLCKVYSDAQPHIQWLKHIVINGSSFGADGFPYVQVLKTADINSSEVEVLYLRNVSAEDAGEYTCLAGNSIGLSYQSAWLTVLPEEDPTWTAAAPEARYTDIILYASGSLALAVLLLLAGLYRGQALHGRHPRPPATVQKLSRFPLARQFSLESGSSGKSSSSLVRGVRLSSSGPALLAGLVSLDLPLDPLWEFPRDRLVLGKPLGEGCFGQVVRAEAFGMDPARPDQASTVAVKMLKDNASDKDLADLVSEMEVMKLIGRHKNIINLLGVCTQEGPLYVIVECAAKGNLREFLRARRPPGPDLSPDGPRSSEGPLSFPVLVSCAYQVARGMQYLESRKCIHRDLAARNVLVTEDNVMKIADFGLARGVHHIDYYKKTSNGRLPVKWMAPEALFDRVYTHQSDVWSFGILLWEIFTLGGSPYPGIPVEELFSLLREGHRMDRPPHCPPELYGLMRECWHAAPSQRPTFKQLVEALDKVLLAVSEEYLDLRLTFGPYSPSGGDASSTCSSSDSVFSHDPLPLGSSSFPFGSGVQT
Serine/threonine-protein kinase MARK2 (Homo sapiens), sequence (Q7KZI7 whole entry): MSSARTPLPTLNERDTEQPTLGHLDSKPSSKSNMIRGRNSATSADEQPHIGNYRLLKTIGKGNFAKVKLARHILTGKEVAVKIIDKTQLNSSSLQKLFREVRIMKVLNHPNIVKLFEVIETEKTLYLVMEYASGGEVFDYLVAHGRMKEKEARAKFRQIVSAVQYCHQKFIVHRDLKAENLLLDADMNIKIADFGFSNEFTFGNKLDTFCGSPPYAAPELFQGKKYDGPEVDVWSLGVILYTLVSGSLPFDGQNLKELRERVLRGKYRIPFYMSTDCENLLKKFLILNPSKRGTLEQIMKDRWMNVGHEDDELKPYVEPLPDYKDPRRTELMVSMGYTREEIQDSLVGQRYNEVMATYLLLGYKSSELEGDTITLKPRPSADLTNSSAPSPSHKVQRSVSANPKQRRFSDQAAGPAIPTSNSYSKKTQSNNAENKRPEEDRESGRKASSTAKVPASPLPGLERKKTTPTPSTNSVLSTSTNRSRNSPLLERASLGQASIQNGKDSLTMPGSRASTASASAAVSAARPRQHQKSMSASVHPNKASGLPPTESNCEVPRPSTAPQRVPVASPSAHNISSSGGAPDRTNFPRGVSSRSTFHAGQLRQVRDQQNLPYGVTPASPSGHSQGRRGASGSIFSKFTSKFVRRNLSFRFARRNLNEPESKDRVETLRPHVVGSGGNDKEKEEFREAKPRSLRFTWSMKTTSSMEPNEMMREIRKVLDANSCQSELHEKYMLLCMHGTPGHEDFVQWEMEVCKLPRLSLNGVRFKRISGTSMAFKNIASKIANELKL
MAP kinase-interacting serine/threonine-protein kinase 2, sequence (Q9HBH9 whole entry, the tested form may be a part): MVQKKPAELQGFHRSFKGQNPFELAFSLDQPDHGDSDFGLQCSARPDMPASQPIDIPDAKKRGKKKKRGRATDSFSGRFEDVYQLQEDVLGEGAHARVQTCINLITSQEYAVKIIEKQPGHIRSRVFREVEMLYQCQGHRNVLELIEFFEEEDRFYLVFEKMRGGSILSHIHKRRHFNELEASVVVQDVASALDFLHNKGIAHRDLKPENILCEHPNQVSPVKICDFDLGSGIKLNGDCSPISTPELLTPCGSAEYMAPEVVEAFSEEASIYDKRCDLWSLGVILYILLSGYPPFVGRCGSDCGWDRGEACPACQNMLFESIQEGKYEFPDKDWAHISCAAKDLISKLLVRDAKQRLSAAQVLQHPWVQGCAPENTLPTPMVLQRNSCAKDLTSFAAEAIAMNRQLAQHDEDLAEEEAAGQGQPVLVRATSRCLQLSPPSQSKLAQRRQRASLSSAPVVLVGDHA
Tyrosine-protein kinase BTK (Homo sapiens), sequence (Q06187 whole entry, the tested form may be a part, canonical isoform): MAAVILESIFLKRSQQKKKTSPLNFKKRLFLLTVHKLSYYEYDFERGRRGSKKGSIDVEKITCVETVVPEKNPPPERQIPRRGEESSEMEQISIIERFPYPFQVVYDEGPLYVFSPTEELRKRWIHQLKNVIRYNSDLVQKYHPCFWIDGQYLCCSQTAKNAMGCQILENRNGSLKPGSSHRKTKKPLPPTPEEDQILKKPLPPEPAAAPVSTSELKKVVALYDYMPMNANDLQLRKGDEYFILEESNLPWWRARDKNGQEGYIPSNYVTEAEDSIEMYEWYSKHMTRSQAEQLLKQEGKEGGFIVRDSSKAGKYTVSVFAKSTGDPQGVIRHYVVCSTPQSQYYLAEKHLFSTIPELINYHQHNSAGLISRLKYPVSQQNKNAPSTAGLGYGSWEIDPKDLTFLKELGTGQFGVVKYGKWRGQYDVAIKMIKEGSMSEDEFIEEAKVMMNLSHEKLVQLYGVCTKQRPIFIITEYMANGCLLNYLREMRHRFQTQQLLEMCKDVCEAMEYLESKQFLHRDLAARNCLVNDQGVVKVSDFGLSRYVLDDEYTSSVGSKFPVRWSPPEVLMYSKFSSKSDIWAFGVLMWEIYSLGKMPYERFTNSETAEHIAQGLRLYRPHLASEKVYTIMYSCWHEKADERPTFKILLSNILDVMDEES

## CN1CCN(c2ccc(OC(F)(F)F)c(Nc3ncc4c(n3)-c3c(c(C(N)=O)nn3CCO)CC4)c2)CC1 [ONVANSERTIB]
[1]
  IC50: > 10000 nM
[2]
  IC50: > 10000 nM
[3]
  IC50: > 10000 nM
[4]
  Activity: 93%
[5]
  Activity: 113%
[6]
  Activity: 123%
[7]
  Activity: 152%
[8]
  Activity: 84%
[9]
  Activity: 39%
[10]
  Activity: 90%
[11]
  Activity: 90%
[12]
  Activity: 87%
[13]
  Activity: 96%
[14]
  IC50: 429 nM
[15]
  IC50: 183 nM
[16]
  IC50: 443 nM
[17]
  IC50: 175 nM
[18]
  IC50: 16 nM
[19]
  IC50: 112 nM
[20]
  IC50: 152 nM
[21]
  IC50: 55 nM
[22]
  IC50: 90 nM
[23]
  IC50: 29 nM
[24]
  IC50: 43 nM
[25]
  IC50: 46 nM
[26]
  Activity: Toxic
[27]
  AUC: 46.4 µM·h
[28]
  F: 35%
[29]
  Activity: Active
